Screening results deposited in PubChem by several laboratories.
Compounds with a hit are over-represented: about 2.6% of the library has one in this group of screens.
HCV core dimer: inhibitors of HCV core protein dimerization, primary screen, biochemical, TR-FRET, high-throughput. TR-FRET GST/Flag-core106 dimerization, 1536-well. AID 1899, 2009. inhibition, % at 5 µM. hit rate 0.33% among 300,000;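 active = inhibition above the mean of all tested compounds plus 3 SD, set per screening campaign, cut at about 45% in these data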
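System – GST-tagged and Flag-tagged HCV core protein residues 1-106 · Repeats – one well for each compound · Technique – TR-FRET 671 and 617 nm emission · Doses – one concentration, 5 µM, in 0.5% DMSO · Times – 4 h, 22.5 °C incubation · Also added – Eu donor and XL665 acceptor anti-tag antibodies · Measure – percent inhibition of core106 dimerization signal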
ABHD5 PLIN5 PPI: ABHD5-PLIN5 interaction inhibitors, primary screen, cell lysate, split luciferase complementation, luminescence. Perilipin-5 (Homo sapiens) + 1-acylglycerol-3-phosphate O-acyltransferase ABHD5 (Homo …. Split G. princeps luciferase complementation, 4 h. inhibition, % at 4 µM. hit rate 0.78% among 360,000. AID 602281, 2012;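 active = inhibition above the mean inhibition across every tested compound plus 3 SD, cut at about 22% in these data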
Target sequence (Q00G26 whole entry, looked up): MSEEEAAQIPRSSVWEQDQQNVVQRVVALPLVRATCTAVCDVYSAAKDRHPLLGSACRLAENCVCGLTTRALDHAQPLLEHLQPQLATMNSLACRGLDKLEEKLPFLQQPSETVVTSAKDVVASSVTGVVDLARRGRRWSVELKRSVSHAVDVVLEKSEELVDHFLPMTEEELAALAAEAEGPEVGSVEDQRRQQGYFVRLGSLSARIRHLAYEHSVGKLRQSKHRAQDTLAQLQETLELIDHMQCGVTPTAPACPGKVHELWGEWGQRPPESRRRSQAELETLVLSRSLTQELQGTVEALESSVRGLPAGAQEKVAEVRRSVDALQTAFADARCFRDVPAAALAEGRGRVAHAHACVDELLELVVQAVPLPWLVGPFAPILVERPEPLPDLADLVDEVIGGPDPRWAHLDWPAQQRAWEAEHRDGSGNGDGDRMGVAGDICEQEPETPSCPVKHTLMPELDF
Target sequence (Q8WTS1 whole entry, looked up): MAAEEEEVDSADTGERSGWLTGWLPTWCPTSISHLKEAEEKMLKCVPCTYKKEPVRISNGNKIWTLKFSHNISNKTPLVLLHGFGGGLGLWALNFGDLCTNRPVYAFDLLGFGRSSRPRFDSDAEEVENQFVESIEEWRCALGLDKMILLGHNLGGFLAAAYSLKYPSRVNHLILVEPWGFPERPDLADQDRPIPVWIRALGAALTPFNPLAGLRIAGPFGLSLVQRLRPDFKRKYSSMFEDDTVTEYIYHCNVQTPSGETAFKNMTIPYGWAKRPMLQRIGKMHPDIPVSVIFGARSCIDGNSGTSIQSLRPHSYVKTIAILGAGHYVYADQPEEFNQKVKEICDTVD
rCAG binder: binders of r(CAG) RNA repeats, primary screen, biochemical, fluorescence. inhibition, % at 3 µM. AID 651821, 2012. r(CAG) RNA repeat, TO-PRO-1 dye displacement fluorescence. hit rate 1.3% among 370,000;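 active = inhibition above the plate cutoff, the mean of all test compounds on that plate plus 3 SD, cut at about 35% in these data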;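 note: higher means more dye released from RNA so lower well fluorescence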
NadD inh: inhibitors of S. aureus NadD, primary screen, biochemical, colorimetric, uHTS | Nicotinate-nucleotide adenylyltransferase NadD (Staphylococcus aureus N315) | purified NadD enzyme, colorimetric absorbance read-out | inhibition, % at 20 µM | hit rate 0.78% among 360,000; in the data active = inhibition above about 26%
rCAG bind conf: small molecules binding CAG repeat RNA – biochemical, fluorescence, confirmation; shares compounds with rCAG binder; inhibition, % at 3 µM; AID 652065, 2013; hit rate 70% among 4,300; r(CAG) RNA repeat, TO-PRO-1 dye displacement fluorescence;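 active = inhibition above a per-plate cutoff, the mean inhibition of sample wells plus 3 SD, cut at about 35% in these data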;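 note: loss of TO-PRO-1 fluorescence as compound displaces dye from 1x1 AA loop RNA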
dCAG dye counter: displacement of TO-PRO-1 from CAG DNA duplex, counter-screen for rCAG RNA repeat binder project, biochemical, fluorescence, TO-PRO-1 dye, d(CAG) DNA oligo; shares compounds with rCAG binder; d(CAG) DNA oligo TO-PRO-1 dye displacement; hit rate 94% among 4,300; inhibition, % at 3 µM;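 active = inhibition above its plate's cutoff, the mean test-well inhibition plus 3 SD, cut at about 4.8% in these data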;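 note: hits displace the dye from DNA and so lower well fluorescence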
dCAG dye DR: inhibitors of DNA CAG/GTC TO-PRO-1 complex, dose response, counter-screen for rCAG RNA repeat binder project, biochemical, fluorescence, TO-PRO-1 dye. shares compounds with rCAG binder. DNA CAG/GTC duplex TO-PRO-1 dye displacement fluorescence. IC50, µM. hit rate 20% among 250; in the data active = IC50 below about 10 µM
Hits are given with their value; i = inactive; nt = no result shown.

SMILES	HCV core dimer	ABHD5 PLIN5 PPI	rCAG binder	NadD inh	rCAG bind conf	dCAG dye counter	others
Cc1ccc(Cn2nnc3c2-c2cc(F)ccc2S(=O)(=O)N(C(C)(C)C)C3)cc1	nt	nt	i	nt	nt	nt
O=C(O)c1ccc(NC(=O)c2ccc(Cl)cc2)c(NC(=O)c2ccc(Cl)cc2)c1	i	i	71	i	59	23
Cn1c(=O)c2cc(NC(=O)NCc3ccc(Cl)cc3Cl)ccc2n1Cc1ccc(F)cc1	nt	i	i	i	nt	nt
COc1cc(/C=C2\SC(=Nc3ccccc3)N(Cc3ccco3)C2=O)ccc1OC(C)C(=O)O (configuration not stated)	i	i	67	i	71	29	dCAG dye DR=i
CC(C)CCCCCCCCc1cccc(O)c1C(=O)O	nt	nt	89	nt	86	52
O=C(NCc1n[nH]c(=S)n1-c1ccc(Cl)c(Cl)c1)c1ccc(S(=O)(=O)N2CCCCC2)cc1	i	i	36	i	i	11
COc1cc(/C=N/NC(=O)CSc2cc(C)c(Br)cc2C)ccc1O	i	i	i	i	nt	nt
O=C(NN1C(=O)/C(=C/C=C/c2ccco2)SC1=S)c1ccncc1	47	i	77	i	81	48
CCOC(=O)Cc1c(C)nc2c(-c3cccc(Br)c3)c[nH]n2c1=O	i	i	72	i	47	15
COc1ccc(OC)c(S(=O)(=O)N2CCCC(c3noc(-c4ccc(C)cc4)n3)C2)c1 (configuration not stated)	nt	nt	i	nt	nt	nt
COc1ccc2cc3c(N)nn(C(=O)c4ccccc4[N+](=O)[O-])c3nc2c1	i	i	i	i	nt	nt
O=C(NC1CCCCN(Cc2cccc(Cl)c2)C1=O)C1CCCCC1 (configuration not stated)	nt	nt	i	nt	nt	nt
Cc1ccc([C@H]2C(C(=O)O)=CC[C@@H](c3ccc(Cl)c(Cl)c3)N2S(=O)(=O)c2ccc(C)cc2)cc1	nt	i	88	i	85	54
COc1cccc(NC(=S)N(Cc2ccc(Cl)cc2)Cc2ccc(C(=O)O)cc2)c1	i	i	53	i	42	11
CN(C)c1ccc(NC(=S)OC2CCC23CCC(c2ccccc2)CC3)cc1 (configuration not stated)	nt	nt	i	nt	nt	nt
COCc1cc(N2CCNC[C@@H]2C)ccc1N1CCS(=O)(=O)CC1	nt	nt	i	nt	nt	nt
O=C(COc1ccccc1Cl)Nc1ccc(C(=O)O)cc1NC(=O)COc1ccccc1Cl	i	i	67	i	53	19
c1ccc(-c2cccc3[nH]cc(-c4ccccc4)c23)cc1	nt	nt	i	nt	nt	nt
COc1cccc(-c2nc(-c3ccccc3)[nH]c(=O)c2C#N)c1	i	i	i	i	nt	nt
O=C(CN(c1cccc(Br)c1)S(=O)(=O)c1ccccc1)N/N=C/c1cc([N+](=O)[O-])ccc1O	i	i	77	47	89	62
COc1cc(/C=C2\SC(=Nc3ccc(N4CCOCC4)cc3)N(C)C2=O)ccc1OC(C)C(=O)O (configuration not stated)	i	i	41	i	52	17
COC(=O)C1=C(C)N(C)C(=NCc2cc(OC)c(OC)c(OC)c2)NC1c1cccc(F)c1 (configuration not stated)	nt	nt	i	nt	nt	nt
O=C(CSC1=NS(=O)(=O)c2cc(Cl)ccc2N1)Nc1ccccc1C(F)(F)F	i	i	52	i	52	11	dCAG dye DR=i
Cc1ccc(S(=O)(=O)CCc2nnc(NC(=O)c3cnccn3)s2)cc1	i	i	i	i	nt	nt
CC(C)C[C@@H]1COc2cccc(N3CCCC3)c2S(=O)(=O)N1C	nt	nt	i	nt	nt	nt
SMILES	HCV core dimer	ABHD5 PLIN5 PPI	rCAG binder	NadD inh	rCAG bind conf	dCAG dye counter	others
O=S(=O)(Nc1ccc(Br)cc1)c1cccc(NS(=O)(=O)c2cccs2)c1	nt	i	37	i	i	6.9
CC(Oc1ccccc1Cl)C(=O)Nc1ccc(S(=O)(=O)Nc2nccs2)cc1 (configuration not stated)	i	i	54	i	54	13
O=C(O)CN1C(=O)/C(=C\c2cc(Br)ccc2OCc2ccc([N+](=O)[O-])cc2)SC1=S	i	i	77	i	94	75
Cn1c(N)c(C(=O)N/N=C/c2ccccc2)sc1=S	i	i	43	i	i	7.8
CCCCc1nn2c(N)c(/C=C3\C=Nc4ccccc43)c(=O)nc2s1	i	i	i	i	nt	nt
Cc1cccc(N=C2NC(=O)S/C2=C\c2ccco2)c1	i	i	i	i	nt	nt
COc1ccc(N(C(=O)C(C)C)S(=O)(=O)c2cccs2)cc1	i	i	i	i	nt	nt
COCCNC(=O)C[C@@H]1C[C@H]2c3cc(NC(=O)Nc4ccc(F)cc4)ccc3O[C@H]2[C@H](CO)O1	nt	i	i	i	nt	nt
COC(=O)C1=C(C)N(Cc2cccc(C(F)(F)F)c2)C(=NCc2ccc3c(c2)OCO3)NC1c1cccc(Cl)c1 (configuration not stated)	nt	nt	i	nt	nt	nt
Cc1[nH]c2ccccc2c1/C=N/Nc1ccc([N+](=O)[O-])cc1	i	i	56	i	i	21
N#Cc1c(Cl)nc(N/N=C/c2ccccc2)c(Cl)c1Cl	i	i	45	i	i	i
COc1cc([N+](=O)[O-])ccc1NC(=S)NNC(=O)c1ccc2c(c1)OCO2	i	i	64	i	57	16
Cc1ccc(S(=O)(=O)Nc2nc(C)c(C(=O)NNS(=O)(=O)c3ccccc3)s2)cc1	i	i	i	i	nt	nt
Cc1cccc(S(=O)(=O)Nc2ccc(-c3nc4ccc(C)cc4s3)cc2)c1	i	i	37	i	40	15
CCn1c2ccccc2c2cc(/C=N/NC(=O)c3ccccc3C)ccc21	i	i	i	i	nt	nt
O=C1CC(c2ccccc2)Oc2ccc(Cl)cc21 (configuration not stated)	nt	i	i	i	nt	nt
CCCCCN1CCCCC(NC(=O)C2CCCCC2)C1=O (configuration not stated)	nt	nt	i	nt	nt	nt
CCOC(=O)/C(=C\c1ccccc1)C(=O)c1cc(C(C)=O)c(Nc2ccccc2)s1	i	i	i	i	nt	nt
COc1cc(/C=C2/C(C)=C(C#N)c3nc(N)c(C#N)c(C)c32)ccc1OCC(=O)O	i	nt	42	nt	41	17
O=c1nc2c(O)cccn2c2c1c(=O)[nH]c1ccccc12	nt	i	40	i	i	i
COc1ccc2nc(SCC(=O)Nc3ccc(S(=O)(=O)N4CCCC4)cc3)c(C#N)cc2c1	i	i	i	i	nt	nt
N[C@H](C(=O)N[C@@H](Cc1ccccc1)C(=O)N1CCC2CCN(S(=O)(=O)c3ccccc3)CC21)c1ccccc1 (some centres not stated)	nt	nt	i	nt	nt	nt
CC(C)CNC(=O)C1Nc2ccc(OC(F)(F)F)cc2C2C=CCC12 (configuration not stated)	i	i	i	i	nt	nt
CC(C)C(=O)NCCCc1ccccc1	i	i	i	i	nt	nt
C=CCOC(=O)C(CO)NC(=O)CCCC(=O)O (configuration not stated)	nt	nt	i	nt	nt	nt
O=C(CCCN1C(=O)S/C(=C\C=C\c2ccccc2)C1=O)Nc1ccc(O)cc1	i	i	i	i	nt	nt
C#CCOCCOCCOCCNc1nc(N2CCN(C(=O)CCCCCCCCCCNC(=O)Cn3cc(C[C@@H](C)O)nn3)CC2)nc(N2CCN(C(=O)CCCCCCCCCCNC(=O)[C@@H](CCSC)n3cc(CCO)nn3)CC2)n1	i	i	nt	i	nt	nt
